# Tested on: HEK-293T
# Assay: Multiplex assay against HEK293T
# Type: toxicity, cell-based
# Settings: human
# Summary of the method: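 Compound was added to live cells that had been stained at seeding with Hoechst33342, BioTracker Green Microtubule Cytoskeleton Dye, MitoTracker Red and Annexin V Alexa Fluor 680, and imaging followed on a CQ1 microscope at 37°C and 5% CO2. CellPathfinder machine-learning gating divided cells into Hoechst high-intensity objects or normal cells, normal cells into healthy, pyknosed or fragmented nuclei, and pyknosed cells into mitotic or apoptotic. Tubulin, mitochondrial-mass and membrane-permeability phenotypes are per cents of healthy-nucleus cells.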
# [1] = 12 h, 1 µM, compound concentration 1 uM, replicate 1
# [2] = 12 h, 1 µM, compound concentration 1 uM, replicate 2
# [3] = 12 h, 10 µM, compound concentration 10 uM, replicate 1
# [4] = 12 h, 10 µM, compound concentration 10 uM, replicate 2
# [5] = 24 h, 1 µM, compound concentration 1 uM, replicate 1
# [6] = 24 h, 1 µM, compound concentration 1 uM, replicate 2
# [7] = 24 h, 10 µM, compound concentration 10 uM, replicate 1
# [8] = 24 h, 10 µM, compound concentration 10 uM, replicate 2
# [9] = 48 h, 1 µM, compound concentration 1 uM, replicate 1
# [10] = 48 h, 1 µM, compound concentration 1 uM, replicate 2
# [11] = 48 h, 10 µM, compound concentration 10 uM, replicate 1
# [12] = 48 h, 10 µM, compound concentration 10 uM, replicate 2
structure (smiles),measurement,setting,value
C[C@H]1[C@H]2CC[C@H]3[C@@H]4CC=C5C[C@@H](N(C)C)CC[C@]5(C)[C@H]4CC[C@]23CN1C [CONESSINE],Population Apoptotic (%),[1],35%
same,Population Fragmented Nuclei (%),[1],5%
same,Population Healthy Nuclei (%),[1],78%
same,Population Hoechst High Intensity Objects (%),[1],6%
same,Population Membrane Permeable-Phenotype (%),[1],0%
same,Population Mitochondria Different-Phenotype (%),[1],39%
same,Population Mitotic Cells (%),[1],65%
same,Population Normal (%),[1],93%
same,Population Pyknosed Nuclei (%),[1],16%
same,Population Tubulin-Different-Phenotype (%),[1],26%
same,Total Cell Count,[1],400
same,Population Apoptotic (%),[2],48%
same,Population Fragmented Nuclei (%),[2],4%
same,Population Healthy Nuclei (%),[2],85%
same,Population Hoechst High Intensity Objects (%),[2],8%
same,Population Mitochondria Different-Phenotype (%),[2],58%
same,Population Mitotic Cells (%),[2],51%
same,Population Normal (%),[2],91%
same,Population Pyknosed Nuclei (%),[2],10%
same,Population Tubulin-Different-Phenotype (%),[2],22%
same,Total Cell Count,[2],356
same,Population Apoptotic (%),[3],35%
same,Population Fragmented Nuclei (%),[3],6%
same,Population Healthy Nuclei (%),[3],77%
same,Population Hoechst High Intensity Objects (%),[3],6%
same,Population Membrane Permeable-Phenotype (%),[3],1%
same,Population Mitochondria Different-Phenotype (%),[3],56%
same,Population Mitotic Cells (%),[3],65%
same,Population Normal (%),[3],93%
same,Population Pyknosed Nuclei (%),[3],15%
same,Population Tubulin-Different-Phenotype (%),[3],38%
same,Total Cell Count,[3],419
same,Population Apoptotic (%),[4],59%
same,Population Fragmented Nuclei (%),[4],7%
same,Population Healthy Nuclei (%),[4],78%
same,Population Hoechst High Intensity Objects (%),[4],9%
same,Population Membrane Permeable-Phenotype (%),[4],0%
same,Population Mitochondria Different-Phenotype (%),[4],62%
same,Population Mitotic Cells (%),[4],40%
same,Population Normal (%),[4],90%
same,Population Pyknosed Nuclei (%),[4],14%
same,Population Tubulin-Different-Phenotype (%),[4],30%
same,Total Cell Count,[4],384
same,Population Apoptotic (%),[5],26%
same,Population Fragmented Nuclei (%),[5],9%
same,Population Healthy Nuclei (%),[5],80%
same,Population Hoechst High Intensity Objects (%),[5],5%
same,Population Membrane Permeable-Phenotype (%),[5],1%
same,Population Mitochondria Different-Phenotype (%),[5],22%
same,Population Mitotic Cells (%),[5],73%
same,Population Normal (%),[5],94%
same,Population Pyknosed Nuclei (%),[5],10%
same,Population Tubulin-Different-Phenotype (%),[5],17%
same,Total Cell Count,[5],514
same,Population Apoptotic (%),[6],25%
same,Population Fragmented Nuclei (%),[6],8%
same,Population Healthy Nuclei (%),[6],81%
same,Population Hoechst High Intensity Objects (%),[6],4%
same,Population Membrane Permeable-Phenotype (%),[6],0%
same,Population Mitochondria Different-Phenotype (%),[6],34%
same,Population Mitotic Cells (%),[6],75%
same,Population Normal (%),[6],95%
same,Population Tubulin-Different-Phenotype (%),[6],16%
same,Total Cell Count,[6],484
same,Population Apoptotic (%),[7],27%
same,Population Fragmented Nuclei (%),[7],9%
same,Population Healthy Nuclei (%),[7],79%
same,Population Hoechst High Intensity Objects (%),[7],6%
same,Population Membrane Permeable-Phenotype (%),[7],1%
same,Population Mitochondria Different-Phenotype (%),[7],38%
same,Population Mitotic Cells (%),[7],72%
same,Population Normal (%),[7],93%
same,Population Pyknosed Nuclei (%),[7],11%
same,Population Tubulin-Different-Phenotype (%),[7],28%
same,Total Cell Count,[7],572
same,Population Apoptotic (%),[8],47%
same,Population Healthy Nuclei (%),[8],82%
same,Population Hoechst High Intensity Objects (%),[8],9%
same,Population Membrane Permeable-Phenotype (%),[8],0%
same,Population Mitochondria Different-Phenotype (%),[8],43%
same,Population Mitotic Cells (%),[8],52%
same,Population Normal (%),[8],90%
same,Population Pyknosed Nuclei (%),[8],7%
same,Population Tubulin-Different-Phenotype (%),[8],24%
same,Total Cell Count,[8],474
same,Population Apoptotic (%),[9],30%
same,Population Fragmented Nuclei (%),[9],9%
same,Population Healthy Nuclei (%),[9],82%
same,Population Hoechst High Intensity Objects (%),[9],2%
same,Population Membrane Permeable-Phenotype (%),[9],1%
same,Population Mitochondria Different-Phenotype (%),[9],18%
same,Population Mitotic Cells (%),[9],69%
same,Population Normal (%),[9],97%
same,Population Pyknosed Nuclei (%),[9],7%
same,Population Tubulin-Different-Phenotype (%),[9],12%
same,Total Cell Count,[9],735
same,Population Apoptotic (%),[10],36%
same,Population Fragmented Nuclei (%),[10],10%
same,Population Healthy Nuclei (%),[10],83%
same,Population Hoechst High Intensity Objects (%),[10],4%
same,Population Mitochondria Different-Phenotype (%),[10],20%
same,Population Mitotic Cells (%),[10],63%
same,Population Normal (%),[10],95%
same,Population Pyknosed Nuclei (%),[10],5%
same,Population Tubulin-Different-Phenotype (%),[10],11%
same,Total Cell Count,[10],630
same,Population Apoptotic (%),[11],27%
same,Population Fragmented Nuclei (%),[11],14%
same,Population Healthy Nuclei (%),[11],78%
same,Population Hoechst High Intensity Objects (%),[11],4%
same,Population Membrane Permeable-Phenotype (%),[11],1%
same,Population Mitochondria Different-Phenotype (%),[11],23%
same,Population Mitotic Cells (%),[11],72%
same,Population Normal (%),[11],95%
same,Population Pyknosed Nuclei (%),[11],6%
same,Population Tubulin-Different-Phenotype (%),[11],15%
same,Total Cell Count,[11],767
same,Population Apoptotic (%),[12],36%
same,Population Fragmented Nuclei (%),[12],10%
same,Population Healthy Nuclei (%),[12],81%
same,Population Hoechst High Intensity Objects (%),[12],5%
same,Population Membrane Permeable-Phenotype (%),[12],0%
same,Population Mitochondria Different-Phenotype (%),[12],32%
same,Population Mitotic Cells (%),[12],63%
same,Population Normal (%),[12],94%
same,Population Pyknosed Nuclei (%),[12],7%
same,Population Tubulin-Different-Phenotype (%),[12],17%
same,Total Cell Count,[12],618
